In the RNAGym collection of RNA variant scans (doi:10.1126/science.aae0568):
Variants at the floor of the assay were thinned out.

B1: tRNA (parent)
chain: GUUCCGUUGGCGUAAUGGUAACGCGUCUCCCUCCUAAGGAGAAGACUGCGGGUUCGAGUCCCGUACGGAACG

Variants of: B1
Assay: yeast fitness relative to wild type (ratio to wild type); higher = fitter; tRNA-Arg(CCU), competitive growth, 37 C, YPD
Outline: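 Genotype frequency changes were the basis for Darwinian fitness relative to wild type. The frequencies came from 100-nucleotide paired-end sequencing of gene amplicons from the start population and each end population of pooled yeast strains with tRNA-Arg(CCU) gene variants at the native locus. Competition ran in YPD at 37°C for 24 hours in six replicates, genotypes needed ≥ 100 starting reads, and estimates < 0.5 were set to 0.5.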

Variant	yeast fitness
GUUCCGUUGGCGUAAUGGUAACGCGUCUCCCUCCUAAGGAGAAGACUGAGGGUUCGCGUCCCGUGCGGAACG [C49A A57C A65G]	≤ 0.5
GUUCCGUUGGCGUAAUGGUAACGCGUCUCCCUCCUAAGGAGAAGACUGAGGGUUCGAGUCCCGUACCGAACG [C49A G67C]	0.825
GUUCCGUUGGCGUAAUGGUAACGCGUCUCCCUCCUAAGGAGAAGACUGAGGGUUCCACUCCCGUACGGAACG [C49A G56C G58C]	≤ 0.5
GUUCCGUUGGCGUAAUGGUAACGCGUCUCCCUCCUAAGGAGAAGACUGUGGGUUCGAGUAACGUACGGAACG [C49U C60A C61A]	0.574
GUUCCGUUGGCGUAAUGGUAACGCGUCUCCCUCCUAAGGAGAAGACUGGGGGUUCGAGUCCCGUACGGAGCG [C49G A70G]	0.832
GUUCCGUUGGCGUAAUGGUAACGCGUCUCCCUCCUAAGGAGAAGACUGGGGGUUCGAGUCCCGUACGGAUCG [C49G A70U]	0.872
GUUCCGUUGGCGUAAUGGUAACGCGUCUCCCUCCUAAGGAGAAGACUGGGGGUUCGAGUCCCGUACGGACCG [C49G A70C]	0.845
GUUCCGUUGGCGUAAUGGUAACGCGUCUCCCUCCUAAGGAGAAGACUGUGGGUUCGAGUCCCGUCCGGAGCG [C49U A65C A70G]	0.768
GUUCCGUUGGCGUAAUGGUAACGCGUCUCCCUCCUAAGGAGAAGACUGUGGGUUCGAGUCCCGUCCGGAACG [C49U A65C]	0.935
GUUCCGUUGGCGUAAUGGUAACGCGUCUCCCUCCUAAGGAGAAGACUGUGGGUUCGAGUCCCGUUCGGAACG [C49U A65U]	0.91
GUUCCGUUGGCGUAAUGGUAACGCGUCUCCCUCCUAAGGAGAAGACUGAGGGUUCGAGUGCCGUACGGAACG [C49A C60G]	0.638
GUUCCGUUGGCGUAAUGGUAACGCGUCUCCCUCCUAAGGAGAAGACUGAGGGUUCGAGUCCCGUACGGAGCG [C49A A70G]	0.675
GUUCCGUUGGCGUAAUGGUAACGCGUCUCCCUCCUAAGGAGAAGACUGGGGGUUCGAGUCCCGUACGCACCG [C49G G68C A70C]	0.623
GUUCCGUUGGCGUAAUGGUAACGCGUCUCCCUCCUAAGGAGAAGACUGGGGGUUAGAGUUCCGUAAGGAACG [C49G C55A C60U C66A]	≤ 0.5
GUUCCGUUGGCGUAAUGGUAACGCGUCUCCCUCCUAAGGAGAAGACUGGGGGCUCGAGUACCGUACGGAACG [C49G U53C C60A]	≤ 0.5
GUUCCGUUGGCGUAAUGGUAACGCGUCUCCCUCCUAAGGAGAAGACUGAGGGUUCGAGUCCCAUACGGAACG [C49A G63A]	0.582
GUUCCGUUGGCGUAAUGGUAACGCGUCUCCCUCCUAAGGAGAAGACUGAGGGUUCGAGUCCCGUACGGCACG [C49A A69C]	0.709
GUUCCGUUGGCGUAAUGGUAACGCGUCUCCCUCCUAAGGAGAAGACUGAGGGUUCGAGUCCCGUACGGUACG [C49A A69U]	0.681
GUUCCGUUGGCGUAAUGGUAACGCGUCUCCCUCCUAAGGAGAAGACUGGGGGUUCGAGACCCAUACGGAACG [C49G U59A G63A]	0.564

Variant	yeast fitness
GUUCCGUUGGCGUAAUGGUAACGCGUCUCCCUCCUAAGGAGAAGACUGAGGGUUCGAGUCUAGUACCGAACG [C49A C61U C62A G67C]	≤ 0.5
GUUCCGUUGGCGUAAUGGUAACGCGUCUCCCUCCUAAGGAGAAGACUGGGGGUUCGCGUCCCGUACUGAACG [C49G A57C G67U]	0.576
GUUCCGUUGGCGUAAUGGUAACGCGUCUCCCUCCUAAGGAGAAGACUGGGGCUUCGAGUCCCGUACGGAACG [C49G G52C]	0.664
GUUCCGUUGGCGUAAUGGUAACGCGUCUCCCUCCUAAGGAGAAGACUGUGGGUUCGAGUCCCGUUCGGUACG [C49U A65U A69U]	0.861
GUUCCGUUGGCGUAAUGGUAACGCGUCUCCCUCCUAAGGAGAAGACUGGAGGUUCGAGUCCCGUACGCGACG [C49G G50A G68C A69G]	≤ 0.5
GUUCCGUUGGCGUAAUGGUAACGCGUCUCCCUCCUAAGGAGAAGACUGGGGGUUCGAGUCCCGCACGGAACG [C49G U64C]	0.972
GUUCCGUUGGCGUAAUGGUAACGCGUCUCCCUCCUAAGGAGAAGACUUCGGGUUCGAGUCACGUACGGAACG [G48U C61A]	≤ 0.5
GUUCCGUUGGCGUAAUGGUAACGCGUCUCCCUCCUAAGGAGAAGACUGAGGGUUCGAGUCCCGGACGGCACG [C49A U64G A69C]	0.592
GUUCCGUUGGCGUAAUGGUAACGCGUCUCCCUCCUAAGGAGAAGACUGGGGGUUCGAGGCCCGUACGGAACG [C49G U59G]	0.635
GUUCCGUUGGCGUAAUGGUAACGCGUCUCCCUCCUAAGGAGAAGACUGAGGGUUCGAGUCCCGUACAUAACG [C49A G67A G68U]	≤ 0.5
GUUCCGUUGGCGUAAUGGUAACGCGUCUCCCUCCUAAGGAGAAGACUGUGGGUUCGAGUCACGUUCGGAACG [C49U C61A A65U]	≤ 0.5
GUUCCGUUGGCGUAAUGGUAACGCGUCUCCCUCCUAAGGAGAAGACUGGGGGUUCGAAUCCCGUACGGAACG [C49G G58A]	0.844
GUUCCGUUGGCGUAAUGGUAACGCGUCUCCCUCCUAAGGAGAAGACUGGGGGUUCGAGUCCCGUACAGAACG [C49G G67A]	0.908
GUUCCGUUGGCGUAAUGGUAACGCGUCUCCCUCCUAAGGAGAAGACUGGGGGUUCGAGUCCCGUACUGAACG [C49G G67U]	0.695
GUUCCGUUGGCGUAAUGGUAACGCGUCUCCCUCCUAAGGAGAAGACUGGGGGUUCCAGUCCCGUACCGAACG [C49G G56C G67C]	≤ 0.5
GUUCCGUUGGCGUAAUGGUAACGCGUCUCCCUCCUAAGGAGAAGACUGAGGGUUCGAGUCGCGUACGGAACG [C49A C61G]	0.541
GUUCCGUUGGCGUAAUGGUAACGCGUCUCCCUCCUAAGGAGAAGACUGAGGGUUCGAGUCUCGUACGGAACG [C49A C61U]	0.607
GUUCCGUUGGCGUAAUGGUAACGCGUCUCCCUCCUAAGGAGAAGACUGAGGGUUGGAGUCCCGUACGGAACG [C49A C55G]	≤ 0.5
GUUCCGUUGGCGUAAUGGUAACGCGUCUCCCUCCUAAGGAGAAGACUGAGGGUUCCAGUCCCGUACGCAACG [C49A G56C G68C]	0.574
